Values after ≈ are worked out from the molar mass of the structure shown.
Legend:
Format in all cases: functional
[1] = tested on: Staphylococcus aureus; experiment: Antimicrobial activity against vancomycin-intermediate Staphylococcus aureus isolate MU50 assessed as bacterial count at 16 times MIC after 24 hrs by colony counting method
Method in brief: (§1)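 Time-kill in triplicate. Mid-exponential culture (OD600 ~0.3) diluted in supplemented Mueller-Hinton broth to 5 × 10^6 CFU/ml. Daptomycin was run at physiologic calcium, 1.1 to 1.3 mM. […] Samples at 0, 1, 4, 8 and 24 h were diluted in cold saline or vacuum filtered, then spiral-plated on BHI agar for 24 h at 35°C. Value is the log10 CFU/ml change from baseline at 24 h.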

[2] = tested on: Staphylococcus aureus; experiment: Antimicrobial activity against vancomycin-resistant Staphylococcus aureus isolate MI assessed as bacterial count at 16 times MIC after 24 hrs by colony counting method; method in brief: as §1
[3] = tested on: Staphylococcus aureus; experiment: Antimicrobial activity against vancomycin-intermediate Staphylococcus aureus isolate NJ992 assessed as bacterial count at 8 times MIC after 24 hrs by colony counting method in presence of 50% human serum
Method in brief: (§2)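 Time-kill in triplicate, starting inoculum 5 × 10^6 CFU/ml from a mid-exponential culture. Medium was 50% heat-treated, filtered human serum plus 50% broth, final 25 SMHB for TD-1792 and 50 SMHB for daptomycin. Drug at multiples of MIC. Samples to 24 h were plated on BHI agar for 24 h at 35°C. Value is the log10 CFU/ml change from baseline at 24 h.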

[4] = tested on: Staphylococcus aureus; experiment: Antimicrobial activity against vancomycin-resistant Staphylococcus aureus isolate PA assessed as bacterial count at 32 times MIC after 24 hrs by colony counting method in presence of 50% human serum; method in brief: as §2
[5] = tested on: Staphylococcus aureus; experiment: Ratio of MIC for vancomycin-intermediate Staphylococcus aureus isolate NJ992 in presence of 50% human serum to MIC for vancomycin-intermediate Staphylococcus aureus isolate NJ992
Method in brief: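 Ratio of the broth microdilution MIC (5 × 10^5 CFU/ml, 24 h, 35°C, duplicate) measured in 50% heat-treated human serum/supplemented Mueller-Hinton broth to the MIC measured in supplemented broth alone.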

[6] = tested on: Staphylococcus aureus; experiment: Antimicrobial activity against vancomycin-intermediate Staphylococcus aureus isolate NJ992 assessed as bacterial count at 16 times MIC after 24 hrs by colony counting method
Method in brief: (§3)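 24-h time-kill run in triplicate in supplemented Mueller-Hinton broth (12.5 μg/ml Mg, 25 μg/ml Ca), adjusted to 1.1–1.3 mM Ca for daptomycin. […] Samples were taken at 0, 1, 4, 8 and 24 h and counted on BHI agar after 24 h at 35°C. Value is log10 CFU/ml change from baseline at 24 h.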

[7] = tested on: Staphylococcus aureus; experiment: Antimicrobial activity against vancomycin-resistant Staphylococcus aureus isolate PA after 24 hrs by microdilution method
Method in brief: (§4)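 Broth microdilution per CLSI, inoculum 5 × 10^5 CFU/ml, Mueller-Hinton broth with 12.5 μg/ml magnesium and 25 μg/ml calcium (SMHB). Daptomycin was instead tested in SMHB at physiologic calcium (final 1.1 to 1.3 mM). Incubation 24 h at 35°C; MIC read; run in duplicate. MBC from 5-μl samples of clear wells plated on BHI agar, 24 h at 35°C.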

[8] = tested on: Staphylococcus aureus; experiment: Antimicrobial activity against vancomycin-resistant Staphylococcus aureus isolate MI assessed as bacterial count at 32 times MIC after 24 hrs by colony counting method in presence of 50% human serum; method in brief: as §2
[9] = tested on: Staphylococcus aureus; experiment: Antimicrobial activity against vancomycin-intermediate Staphylococcus aureus isolate NJ992 after 24 hrs by microdilution method; conditions: isolate NJ992, 24 h; method in brief: as §4
[10] = tested on: Staphylococcus aureus; experiment: Antimicrobial activity against vancomycin-resistant Staphylococcus aureus isolate PA after 24 hrs by microdilution method in presence of 50% human serum
Method in brief: (§5)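 Broth microdilution per CLSI, inoculum 5 × 10^5 CFU/ml, 24 h at 35°C, in duplicate. Medium was 50% (vol/vol) human serum plus 50% broth, final 25 SMHB for TD-1792 and 50 SMHB for daptomycin. Serum was heated 56°C for 1 h and filtered through 0.8, 0.5 and 0.22 μm. MBC by plating clear wells on BHI agar.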

[11] = tested on: Staphylococcus aureus; experiment: Antimicrobial activity against vancomycin-resistant Staphylococcus aureus isolate MI after 24 hrs by microdilution method in presence of 50% human serum; method in brief: as §5
[12] = tested on: Staphylococcus aureus; experiment: Antimicrobial activity against vancomycin-intermediate Staphylococcus aureus isolate NJ992 assessed as bacterial count at 4 times MIC after 24 hrs by colony counting method in presence of 50% human serum
Method in brief: (§6)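 Triplicate 24-h time-kill in 50% human serum (heated 56°C 1 h, filtered) mixed with supplemented Mueller-Hinton broth, giving final 25 μg/ml Ca broth strength for TD-1792 and 50 for daptomycin. […] Samples from 0 to 24 h were counted on BHI agar (35°C, 24 h). Value is log10 CFU/ml change from baseline.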

[13] = tested on: Staphylococcus aureus; experiment: Antimicrobial activity against vancomycin-intermediate Staphylococcus aureus isolate MU50 assessed as bacterial count at 32 times MIC after 24 hrs by colony counting method; method in brief: as §3
[14] = tested on: Staphylococcus aureus; experiment: Antimicrobial activity against vancomycin-resistant Staphylococcus aureus isolate PA assessed as bacterial count at 4 times MIC after 24 hrs by colony counting method; method in brief: as §1
[15] = tested on: Staphylococcus aureus; experiment: Antimicrobial activity against vancomycin-intermediate Staphylococcus aureus after 24 hrs by microdilution method; conditions: for MBC / MIC50 / MIC90: Staphylococcus aureus, 24 h; method in brief: as §4
[16] = tested on: Staphylococcus aureus; experiment: Antimicrobial activity against vancomycin-intermediate Staphylococcus aureus isolate MU50 after 24 hrs by microdilution method; conditions: isolate MU50, 24 h; method in brief: as §4
[17] = tested on: Staphylococcus aureus; experiment: Antimicrobial activity against vancomycin-resistant Staphylococcus aureus isolate PA assessed as bacterial count at 16 times MIC after 24 hrs by colony counting method; method in brief: as §1
[18] = tested on: Staphylococcus aureus; experiment: Antimicrobial activity against vancomycin-intermediate Staphylococcus aureus isolate MU50 assessed as bacterial count at 8 times MIC after 24 hrs by colony counting method; method in brief: as §3
[19] = tested on: Staphylococcus aureus; experiment: Antimicrobial activity against vancomycin-resistant Staphylococcus aureus isolate PA assessed as bacterial count at 32 times MIC after 24 hrs by colony counting method; method in brief: as §1
[20] = tested on: Staphylococcus aureus; experiment: Antimicrobial activity against vancomycin-intermediate Staphylococcus aureus isolate NJ992 after 24 hrs by microdilution method in presence of 50% human serum; conditions: isolate NJ992, 24 h; method in brief: as §5
[21] = tested on: Staphylococcus aureus; experiment: Antimicrobial activity against vancomycin-intermediate Staphylococcus aureus isolate MU50 assessed as bacterial count at 4 times MIC after 24 hrs by colony counting method in presence of 50% human serum; method in brief: as §6
[22] = tested on: Staphylococcus haemolyticus; experiment: Antimicrobial activity against vancomycin-intermediate Staphylococcus haemolyticus after 24 hrs by microdilution method in presence of 50% human serum; conditions: for MBC / MIC50 / MIC90: Staphylococcus haemolyticus, 24 h
Method in brief: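 Broth microdilution MIC/MBC (5 × 10^5 CFU/ml, 24 h, 35°C, duplicate) in 50% heat-treated (56°C, 1 h), filtered human serum plus supplemented Mueller-Hinton broth, with final broth strength 25 for TD-1792 and 50 for daptomycin. MBC was taken by plating clear wells on BHI agar.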

[23] = tested on: Staphylococcus aureus; experiment: Antimicrobial activity against vancomycin-resistant Staphylococcus aureus isolate MI assessed as bacterial count at 4 times MIC after 24 hrs by colony counting method in presence of 50% human serum; method in brief: as §2

Q: `CN[C@H](CC(C)C)C(=O)N[C@H]1C(=O)N[C@@H](CC(N)=O)C(=O)N[C@H]2C(=O)N[C@H]3C(=O)N[C@H](C(=O)N[C@H](C(=O)NCCCO/N=C(\C(=O)N[C@@H]4C(=O)N5C(C(=O)[O-])=C(C[n+]6ccccc6)CS[C@H]45)c4nc(N)sc4Cl)c4cc(O)cc(O)c4-c4cc3ccc4O)[C@H](O)c3ccc(c(Cl)c3)Oc3cc2cc(c3O[C@@H]2O[C@H](CO)[C@@H](O)[C@H](O)[C@H]2O[C@H]2C[C@](C)(N)[C@H](O)[C@H](C)O2)Oc2ccc(cc2Cl)[C@H]1O` was tested. Which log10CFU/ml [1] did it give?
A: 4.94

Q: What about the log10CFU/ml [2] of the same molecule?
A: 3.34

Q: And the log10CFU/ml [3]?
A: 4.09

Q: What about the log10CFU/ml [4] of the same molecule?
A: 5.09

Q: What about the Ratio [5] of the same molecule?
A: 4

Q: And the log10CFU/ml [6]?
A: 4.94

Q: And the MBC [7]?
A: 0.125 µg/mL (≈ 0.063 µM)

Q: What about the MIC [7] of the same molecule?
A: 0.03 µg/mL (≈ 0.0151 µM)

Q: What about the log10CFU/ml [8] of the same molecule?
A: 4.03

Q: And the MBC [9]?
A: 0.06 µg/mL (≈ 0.0303 µM)

Q: And the MIC [9]?
A: 0.06 µg/mL (≈ 0.0303 µM)

Q: What about the MBC [10] of the same molecule?
A: 0.125 µg/mL

Q: What about the MIC [10] of the same molecule?
A: 0.125 µg/mL

Q: And the MBC [11]?
A: 8 µg/mL

Q: And the MIC [11]?
A: 2 µg/mL

Q: And the log10CFU/ml [12]?
A: 3.61

Q: And the log10CFU/ml [13]?
A: 4.92

Q: And the log10CFU/ml [14]?
A: 4.06

Q: What about the MBC50 [15] of the same molecule?
A: 0.06 µg/mL (≈ 0.0303 µM)

Q: And the MBC90 [15]?
A: 0.125 µg/mL (≈ 0.063 µM)

Q: And the MBC [15]?
A: 0.015 µg/mL (≈ 0.00756 µM)

Q: And the MIC50 [15]?
A: 0.06 µg/mL (≈ 0.0303 µM)

Q: What about the MIC90 [15] of the same molecule?
A: 0.125 µg/mL (≈ 0.063 µM)

Q: And the MBC [16]?
A: 0.03 µg/mL (≈ 0.0151 µM)

Q: What about the MIC [16] of the same molecule?
A: 0.03 µg/mL (≈ 0.0151 µM)

Q: And the log10CFU/ml [17]?
A: 4.17

Q: What about the log10CFU/ml [18] of the same molecule?
A: 4.33

Q: And the log10CFU/ml [19]?
A: 5.05

Q: And the MBC [20]?
A: 0.25 µg/mL

Q: What about the MIC [20] of the same molecule?
A: 0.25 µg/mL

Q: What about the log10CFU/ml [21] of the same molecule?
A: 3.05

Q: And the MBC50 [22]?
A: 0.25 µg/mL

Q: And the MBC90 [22]?
A: 0.5 µg/mL

Q: And the MBC [22]?
A: 0.03 µg/mL

Q: What about the MIC50 [22] of the same molecule?
A: 0.25 µg/mL

Q: What about the MIC90 [22] of the same molecule?
A: 0.5 µg/mL

Q: And the log10CFU/ml [23]?
A: 4.12

Q: What does the source list for `CCCCCCCCCC(=O)N[C@@H](Cc1c[nH]c2ccccc12)C(=O)N[C@H](CC(N)=O)C(=O)N[C@@H](CC(=O)O)C(=O)N[C@@H]1C(=O)NCC(=O)N[C@@H](CCCN)C(=O)N[C@@H](CC(=O)O)C(=O)N[C@H](C)C(=O)N[C@@H](CC(=O)O)C(=O)NCC(=O)N[C@H](CO)C(=O)N[C@@H]([C@H](C)CC(=O)O)C(=O)N[C@@H](CC(=O)c2ccccc2N)C(=O)O[C@@H]1C`?
A: log10CFU/ml [1]: 5.12; log10CFU/ml [2]: 4.96; log10CFU/ml [3]: 5.01; log10CFU/ml [4]: 5.11; Ratio [5]: 2; log10CFU/ml [6]: 4.68; MBC [7]: 0.25 µg/mL (≈ 0.154 µM); MIC [7]: 0.25 µg/mL (≈ 0.154 µM); log10CFU/ml [8]: 5.11; MBC [9]: 1 µg/mL (≈ 0.617 µM); MIC [9]: 1 µg/mL (≈ 0.617 µM); MBC [10]: 0.5 µg/mL; MIC [10]: 0.25 µg/mL; MBC [11]: 1 µg/mL; MIC [11]: 0.5 µg/mL; log10CFU/ml [12]: 4.78; log10CFU/ml [13]: 5.12; log10CFU/ml [14]: 3.33; MBC50 [15]: 1 µg/mL (≈ 0.617 µM); MBC90 [15]: 2 µg/mL (≈ 1.23 µM); MBC [15]: 0.25 µg/mL (≈ 0.154 µM); MIC50 [15]: 1 µg/mL (≈ 0.617 µM); MIC90 [15]: 1 µg/mL (≈ 0.617 µM); MBC [16]: 1 µg/mL (≈ 0.617 µM); MIC [16]: 1 µg/mL (≈ 0.617 µM); log10CFU/ml [17]: 5.14; log10CFU/ml [18]: 4.82; log10CFU/ml [19]: 5.1; MBC [20]: 2 µg/mL; MIC [20]: 2 µg/mL; log10CFU/ml [21]: 4.01; MBC50 [22]: 4 µg/mL; MBC90 [22]: 8 µg/mL; MBC [22]: 1 µg/mL; MIC50 [22]: 1 µg/mL; MIC90 [22]: 4 µg/mL; log10CFU/ml [23]: 2.53
